Reference: ChEMBL document CHEMBL2146397, “The Substrate-Activity-Screening methodology applied to receptor tyrosine kinases: a proof-of-concept study” (Eur J Med Chem, 2012)
Square brackets hold non-standard residues; d marks the D form. Peptide text beside a SMILES is read from it. * marks the point of attachment. Phe(4-Cl) = N[C@@H](Cc1ccc(Cl)cc1)C(=O)O; X2 = O=C(O)[C@H]1CCCC[C@@H]1C(=O)*

Target: Insulin-like growth factor 1 receptor (Homo sapiens, UniProt P08069)
Test: Activity at pre-activated human GST-His6-tagged IGF-1R expressed in Sf9 cells assessed as initial phosphorylation rate at 10 uM measured every 2 mins for 60 mins by Michaelis-Menten constant based ADP Quest assay
Procedure, shortened: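 Reaction buffer was the same plus 0.1 mg/mL BSA, with kinase, peptide substrate and detection reagents. Started with ATP; fluorescence read every 2 min for 60 min; 3 independent experiments.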

Chain of Insulin-like growth factor 1 receptor (P08069 31-736 limits assumed): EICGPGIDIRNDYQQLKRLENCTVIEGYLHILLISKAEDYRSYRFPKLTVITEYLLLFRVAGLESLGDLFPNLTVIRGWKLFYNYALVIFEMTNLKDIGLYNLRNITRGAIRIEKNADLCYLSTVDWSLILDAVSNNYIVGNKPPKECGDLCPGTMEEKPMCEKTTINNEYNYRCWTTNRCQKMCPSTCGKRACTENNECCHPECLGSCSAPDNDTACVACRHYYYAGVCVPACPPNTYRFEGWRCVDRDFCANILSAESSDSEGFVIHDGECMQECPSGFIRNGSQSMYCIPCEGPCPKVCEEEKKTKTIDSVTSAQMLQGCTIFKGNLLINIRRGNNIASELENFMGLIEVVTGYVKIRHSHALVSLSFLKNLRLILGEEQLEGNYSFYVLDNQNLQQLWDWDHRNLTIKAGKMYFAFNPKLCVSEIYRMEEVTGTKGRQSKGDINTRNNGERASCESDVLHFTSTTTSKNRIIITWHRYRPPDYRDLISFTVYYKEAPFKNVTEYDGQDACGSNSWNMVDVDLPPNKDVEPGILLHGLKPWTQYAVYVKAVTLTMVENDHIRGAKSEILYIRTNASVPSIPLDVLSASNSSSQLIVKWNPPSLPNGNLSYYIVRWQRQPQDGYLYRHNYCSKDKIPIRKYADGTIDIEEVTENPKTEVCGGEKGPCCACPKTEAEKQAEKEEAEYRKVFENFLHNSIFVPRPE
Chain of Insulin-like growth factor 1 receptor (P08069 741-1367 limits assumed): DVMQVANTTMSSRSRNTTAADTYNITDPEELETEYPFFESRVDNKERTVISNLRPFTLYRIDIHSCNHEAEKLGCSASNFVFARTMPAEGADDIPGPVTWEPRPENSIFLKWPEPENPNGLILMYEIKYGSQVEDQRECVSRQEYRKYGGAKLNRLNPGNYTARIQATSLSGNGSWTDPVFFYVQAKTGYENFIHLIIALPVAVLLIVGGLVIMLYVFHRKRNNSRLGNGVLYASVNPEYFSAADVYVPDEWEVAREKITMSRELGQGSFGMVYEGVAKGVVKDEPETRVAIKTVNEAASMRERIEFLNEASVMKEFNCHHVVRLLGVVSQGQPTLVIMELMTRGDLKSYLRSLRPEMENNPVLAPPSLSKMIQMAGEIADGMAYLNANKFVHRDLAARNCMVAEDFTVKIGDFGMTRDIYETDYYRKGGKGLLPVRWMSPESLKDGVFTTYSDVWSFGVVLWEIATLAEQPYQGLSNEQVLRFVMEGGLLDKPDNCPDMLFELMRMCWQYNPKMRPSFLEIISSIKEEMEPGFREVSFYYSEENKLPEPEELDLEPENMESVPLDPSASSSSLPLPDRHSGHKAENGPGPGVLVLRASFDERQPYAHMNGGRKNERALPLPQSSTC

Question: With CNC(=O)[C@H](Cc1c[nH]c2ccccc12)NC(=O)[C@H](CCC(=O)O)NC(=O)[C@H](Cc1ccccc1)NC(=O)[C@H](Cc1ccc(O)cc1)NC(=O)[C@@H]1CCCC[C@@H]1C(=O)O as the compound, how does the Activity read?
Answer: 4.6 nM/s

Question: For CNC(=O)[C@H](Cc1c[nH]c2ccccc12)NC(=O)CNC(=O)[C@H](Cc1ccccc1)NC(=O)[C@H](Cc1ccc(O)cc1)NC(=O)[C@H](CC(=O)O)NC(C)=O, which Activity is on record?
Answer: 1.7 nM/s

Question: CNC(=O)[C@H](Cc1ccc(Cl)c(Cl)c1)NC(=O)CNC(=O)[C@H](Cc1ccccc1)NC(=O)[C@H](Cc1ccc(O)cc1)NC(=O)[C@H](CC(=O)O)NC(C)=O (HELM PEPTIDE1{[ac].D.Y.F.G.[O=C([C@H](Cc1ccc(Cl)c(Cl)c1)N[*:1])[*:2]].[CN[*:1]]}$$$$V2.0) was tested. Which Activity did it give?
Answer: 0.55 nM/s

Question: For CNC(=O)[C@H](Cc1ccc(Cl)cc1)NC(=O)[C@H](CCC(=O)O)NC(=O)[C@H](Cc1ccccc1)NC(=O)[C@H](Cc1ccc(O)cc1)NC(=O)[C@H]1CCCC[C@@H]1C(=O)O (X2-YFE[Phe(4-Cl)]-NHMe), which Activity is on record?
Answer: 4 nM/s

Question: With CNC(=O)[C@H](Cc1ccc(Cl)cc1)NC(=O)CNC(=O)[C@H](Cc1ccccc1)NC(=O)[C@H](Cc1ccc(O)cc1)NC(=O)[C@H](CC(=O)O)NC(C)=O (HELM PEPTIDE1{[ac].D.Y.F.G.[O=C([C@H](Cc1ccc(Cl)cc1)N[*:1])[*:2]].[CN[*:1]]}$$$$V2.0) as the compound, how does the Activity read?
Answer: 0.47 nM/s

Question: For CNC(=O)[C@H](Cc1ccccc1)NC(=O)[C@H](CCC(=O)O)NC(=O)[C@H](Cc1ccccc1)NC(=O)[C@H](Cc1ccc(O)cc1)NC(=O)[C@H](CC(=O)O)NC(C)=O (HELM PEPTIDE1{[ac].D.Y.F.E.F.[CN[*:1]]}$$$$V2.0), which Activity is on record?
Answer: 1.7 nM/s

Question: For CNC(=O)[C@H](Cc1ccc(Cl)cc1)NC(=O)[C@H](CCC(=O)O)NC(=O)[C@H](Cc1ccccc1)NC(=O)[C@H](Cc1ccc(O)cc1)NC(=O)[C@H](CC(=O)O)NC(C)=O (HELM PEPTIDE1{[ac].D.Y.F.E.[O=C([C@H](Cc1ccc(Cl)cc1)N[*:1])[*:2]].[CN[*:1]]}$$$$V2.0), which Activity is on record?
Answer: 2.6 nM/s

Question: For CNC(=O)[C@H](Cc1c[nH]c2ccccc12)NC(=O)[C@H](CCC(=O)O)NC(=O)[C@H](Cc1ccccc1)NC(=O)[C@H](Cc1ccc(O)cc1)NC(=O)[C@H](CCC(=O)O)NC(C)=O, which Activity is on record?
Answer: 2.5 nM/s

Question: With CNC(=O)[C@@H](Cc1c[nH]c2ccccc12)NC(=O)CNC(=O)[C@H](Cc1ccccc1)NC(=O)[C@H](Cc1ccc(O)cc1)NC(=O)[C@H](CC(=O)O)NC(C)=O as the compound, how does the Activity read?
Answer: 0.09 nM/s

Question: How did the Activity turn out when CNC(=O)[C@H](Cc1c[nH]c2ccccc12)NC(=O)[C@H](CCC(=O)O)NC(=O)[C@H](Cc1ccccc1)NC(=O)[C@H](Cc1ccc(O)cc1)NC(=O)[C@H]1CCC[C@@H]1C(=O)O (HELM PEPTIDE1{[O=C(O)[C@H]1CCC[C@@H]1C(=O)[*:2]].Y.F.E.W.[CN[*:1]]}$$$$V2.0) was run?
Answer: 0.84 nM/s

Question: With CNC(=O)[C@H](Cc1c[nH]c2cc(Cl)ccc12)NC(=O)[C@H](CCC(=O)O)NC(=O)[C@H](Cc1ccccc1)NC(=O)[C@H](Cc1ccc(O)cc1)NC(=O)[C@H](CC(=O)O)NC(C)=O (HELM PEPTIDE1{[ac].D.Y.F.E.[O=C([C@H](Cc1c[nH]c2cc(Cl)ccc12)N[*:1])[*:2]].[CN[*:1]]}$$$$V2.0) as the compound, how does the Activity read?
Answer: 6.7 nM/s

Question: CNC(=O)[C@H](Cc1c[nH]c2ccccc12)NC(=O)[C@H](CCC(=O)O)NC(=O)[C@H](Cc1ccccc1)NC(=O)[C@H](Cc1ccc(O)cc1)NC(=O)[C@H](CC(=O)O)NC(C)=O was tested. Which Activity did it give?
Answer: 6.2 nM/s

Question: With CNC(=O)[C@H](Cc1ccccc1)NC(=O)[C@H](CCC(=O)O)NC(=O)[C@H](Cc1ccccc1)NC(=O)[C@H](Cc1ccc(O)cc1)NC(=O)[C@H]1CCC[C@@H]1C(=O)O (HELM PEPTIDE1{[O=C(O)[C@H]1CCC[C@@H]1C(=O)[*:2]].Y.F.E.F.[CN[*:1]]}$$$$V2.0) as the compound, how does the Activity read?
Answer: 0.24 nM/s

Question: How did the Activity turn out when CNC(=O)[C@H](Cc1c[nH]c2ccccc12)NC(=O)[C@H](CCC(=O)O)NC(=O)[C@H](Cc1ccccc1)NC(=O)[C@H](Cc1ccc(O)cc1)NC(=O)CCC(=O)O (HELM PEPTIDE1{[O=C(O)CCC(=O)[*:2]].Y.F.E.W.[CN[*:1]]}$$$$V2.0) was run?
Answer: 1.45 nM/s

Question: For CNC(=O)[C@H](Cc1ccccc1)NC(=O)[C@H](CCC(=O)O)NC(=O)[C@H](Cc1ccccc1)NC(=O)[C@H](Cc1ccc(O)cc1)NC(=O)[C@@H]1CCCC[C@@H]1C(=O)O (HELM PEPTIDE1{[O=C(O)[C@H]1CCCC[C@H]1C(=O)[*:2]].Y.F.E.F.[CN[*:1]]}$$$$V2.0), which Activity is on record?
Answer: 1.1 nM/s

Question: For CNC(=O)[C@H](Cc1c[nH]c2ccccc12)NC(=O)[C@H](CCC(=O)O)NC(=O)[C@H](Cc1ccccc1)NC(=O)[C@H](Cc1ccc(O)cc1)NC(C)=O (HELM PEPTIDE1{[ac].Y.F.E.W.[CN[*:1]]}$$$$V2.0), which Activity is on record?
Answer: 0.17 nM/s

Question: How did the Activity turn out when CNC(=O)[C@@H](Cc1c[nH]c2ccccc12)NC(=O)[C@H](CCC(=O)O)NC(=O)[C@H](Cc1ccccc1)NC(=O)[C@H](Cc1ccc(O)cc1)NC(=O)[C@H](CC(=O)O)NC(C)=O was run?
Answer: 0.28 nM/s

Question: Which Activity does the source give for CNC(=O)[C@H](Cc1ccc2ccccc2c1)NC(=O)[C@H](CCC(=O)O)NC(=O)[C@H](Cc1ccccc1)NC(=O)[C@H](Cc1ccc(O)cc1)NC(=O)[C@H](CC(=O)O)NC(C)=O (HELM PEPTIDE1{[ac].D.Y.F.E.[O=C([C@H](Cc1ccc2ccccc2c1)N[*:1])[*:2]].[CN[*:1]]}$$$$V2.0) here?
Answer: 3.4 nM/s

Question: Which Activity does the source give for CNC(=O)[C@H](Cc1c[nH]c2ccccc12)NC(=O)[C@H](CCC(=O)O)NC(=O)[C@H](Cc1ccccc1)NC(=O)[C@H](Cc1ccc(O)cc1)NC(=O)[C@H](CC(N)=O)NC(C)=O (HELM PEPTIDE1{[ac].N.Y.F.E.W.[CN[*:1]]}$$$$V2.0) here?
Answer: 2.8 nM/s

Question: For CNC(=O)[C@H](Cc1c[nH]c2cc(Cl)ccc12)NC(=O)CNC(=O)[C@H](Cc1ccccc1)NC(=O)[C@H](Cc1ccc(O)cc1)NC(=O)[C@H](CC(=O)O)NC(C)=O (HELM PEPTIDE1{[ac].D.Y.F.G.[O=C([C@H](Cc1c[nH]c2cc(Cl)ccc12)N[*:1])[*:2]].[CN[*:1]]}$$$$V2.0), which Activity is on record?
Answer: 2.1 nM/s

Question: With CNC(=O)[C@H](Cc1c[nH]c2ccccc12)NC(=O)[C@H](CCC(=O)O)NC(=O)[C@H](Cc1ccccc1)NC(=O)[C@H](Cc1ccc(O)cc1)NC(=O)[C@@H]1CCC[C@H]1C(=O)O (HELM PEPTIDE1{[O=C(O)[C@@H]1CCC[C@H]1C(=O)[*:2]].Y.F.E.W.[CN[*:1]]}$$$$V2.0) as the compound, how does the Activity read?
Answer: 5.4 nM/s

Question: CNC(=O)[C@H](Cc1ccc(Cl)c(Cl)c1)NC(=O)[C@H](CCC(=O)O)NC(=O)[C@H](Cc1ccccc1)NC(=O)[C@H](Cc1ccc(O)cc1)NC(=O)[C@H](CC(=O)O)NC(C)=O (HELM PEPTIDE1{[ac].D.Y.F.E.[O=C([C@H](Cc1ccc(Cl)c(Cl)c1)N[*:1])[*:2]].[CN[*:1]]}$$$$V2.0) was tested. Which Activity did it give?
Answer: 2.1 nM/s

Question: Which Activity does the source give for CNC(=O)[C@H](Cc1ccccc1)NC(=O)[C@H](CCC(=O)O)NC(=O)[C@H](Cc1ccccc1)NC(=O)[C@H](Cc1ccc(O)cc1)NC(=O)C1CCC1C(=O)O (stereo not given in full) (HELM PEPTIDE1{[O=C(O)C1CCC1C(=O)[*:2]].Y.F.E.F.[CN[*:1]]}$$$$V2.0) here?
Answer: 1.9 nM/s

Question: With CNC(=O)[C@H](Cc1c[nH]c2cc(Cl)ccc12)NC(=O)[C@H](CCC(=O)O)NC(=O)[C@H](Cc1ccccc1)NC(=O)[C@H](Cc1ccc(O)cc1)NC(=O)[C@H](CCC(=O)O)NC(C)=O (HELM PEPTIDE1{[ac].E.Y.F.E.[O=C([C@H](Cc1c[nH]c2cc(Cl)ccc12)N[*:1])[*:2]].[CN[*:1]]}$$$$V2.0) as the compound, how does the Activity read?
Answer: 3.3 nM/s

Question: CNC(=O)[C@H](Cc1c[nH]c2ccccc12)NC(=O)[C@H](CCC(=O)O)NC(=O)[C@H](Cc1ccccc1)NC(=O)[C@H](Cc1ccc(O)cc1)NC(=O)[C@H]1CCCC[C@@H]1C(=O)O was tested. Which Activity did it give?
Answer: 10.9 nM/s
